The M2OR odorant receptor database

Columns and labels:
Settings in all cases: stereoisomer not certain
OR10R2 (Homo sapiens) = molecular target: T1, OR10R2 (Homo sapiens) (UniProt Q8NGX6)
T1 sequence (whole entry): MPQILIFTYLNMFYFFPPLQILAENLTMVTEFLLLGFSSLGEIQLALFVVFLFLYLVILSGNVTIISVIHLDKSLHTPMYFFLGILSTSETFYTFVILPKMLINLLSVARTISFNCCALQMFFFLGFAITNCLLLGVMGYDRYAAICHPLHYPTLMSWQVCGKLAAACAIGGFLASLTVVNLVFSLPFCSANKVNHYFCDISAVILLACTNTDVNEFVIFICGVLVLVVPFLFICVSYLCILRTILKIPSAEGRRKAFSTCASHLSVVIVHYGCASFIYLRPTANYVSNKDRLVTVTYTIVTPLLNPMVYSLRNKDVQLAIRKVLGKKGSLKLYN
Summary of the method: (§1)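 Each entry records the cell line, G-protein, co-transfected protein and tags used. Methods varied with the source, often transient luciferase assays in mammalian cell lines. A receptor–molecule pair is called responsive (active) if the original authors judged its signal statistically different from baseline and non-responsive (inactive) otherwise.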

OR10S1 (Homo sapiens) = molecular target: T2, OR10S1 (Homo sapiens) (UniProt Q8NGN2)
T2 sequence (whole entry): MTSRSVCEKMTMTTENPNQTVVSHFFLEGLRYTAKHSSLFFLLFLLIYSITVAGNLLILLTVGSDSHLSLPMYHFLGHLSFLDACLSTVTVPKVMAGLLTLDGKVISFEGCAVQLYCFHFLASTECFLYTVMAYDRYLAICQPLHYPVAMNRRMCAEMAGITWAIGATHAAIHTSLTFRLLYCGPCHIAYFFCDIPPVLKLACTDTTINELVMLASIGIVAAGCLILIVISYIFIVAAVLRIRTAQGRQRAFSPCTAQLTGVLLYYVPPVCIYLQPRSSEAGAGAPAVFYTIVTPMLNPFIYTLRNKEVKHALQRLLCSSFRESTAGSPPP
Summary of the method: as §1

OR10T2 (Homo sapiens) = molecular target: T3, OR10T2 (Homo sapiens) (UniProt Q8NGX3)
T3 sequence (whole entry): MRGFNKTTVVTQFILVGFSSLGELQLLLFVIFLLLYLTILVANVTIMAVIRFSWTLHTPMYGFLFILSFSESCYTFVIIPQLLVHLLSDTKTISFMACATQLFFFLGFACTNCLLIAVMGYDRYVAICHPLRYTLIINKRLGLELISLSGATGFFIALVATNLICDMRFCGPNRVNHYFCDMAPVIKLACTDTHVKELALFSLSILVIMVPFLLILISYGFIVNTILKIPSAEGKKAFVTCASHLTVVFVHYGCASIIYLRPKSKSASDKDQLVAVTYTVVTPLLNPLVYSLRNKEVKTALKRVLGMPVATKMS
Summary of the method: as §1

OR10V1 (Homo sapiens) = molecular target: T4, OR10V1 (Homo sapiens) (UniProt Q8NGI7)
T4 sequence (whole entry): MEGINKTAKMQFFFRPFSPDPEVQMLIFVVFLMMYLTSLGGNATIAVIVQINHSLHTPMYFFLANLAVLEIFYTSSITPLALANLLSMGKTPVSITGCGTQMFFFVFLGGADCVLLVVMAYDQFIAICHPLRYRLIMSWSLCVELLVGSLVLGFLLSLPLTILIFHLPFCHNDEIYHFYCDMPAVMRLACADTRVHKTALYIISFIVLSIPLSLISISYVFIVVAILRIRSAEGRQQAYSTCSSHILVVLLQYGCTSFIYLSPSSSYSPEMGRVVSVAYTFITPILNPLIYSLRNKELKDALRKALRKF
Summary of the method: as §1

OR10W1 (Homo sapiens) = molecular target: T5, OR10W1 (Homo sapiens) (UniProt Q8NGF6)
T5 sequence (whole entry): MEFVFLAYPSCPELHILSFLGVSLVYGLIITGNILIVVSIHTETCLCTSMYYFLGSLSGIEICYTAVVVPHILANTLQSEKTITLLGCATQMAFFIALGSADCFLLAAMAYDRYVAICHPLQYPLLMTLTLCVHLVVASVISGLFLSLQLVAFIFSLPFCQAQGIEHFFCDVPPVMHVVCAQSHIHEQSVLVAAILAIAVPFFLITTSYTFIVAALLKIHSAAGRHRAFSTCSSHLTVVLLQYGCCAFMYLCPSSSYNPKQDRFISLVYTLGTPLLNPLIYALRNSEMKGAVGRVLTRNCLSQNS
Summary of the method: as §1

OR10X1 (Homo sapiens) = molecular target: T6, OR10X1 (Homo sapiens) (UniProt Q8NGY0)
T6 sequence (whole entry): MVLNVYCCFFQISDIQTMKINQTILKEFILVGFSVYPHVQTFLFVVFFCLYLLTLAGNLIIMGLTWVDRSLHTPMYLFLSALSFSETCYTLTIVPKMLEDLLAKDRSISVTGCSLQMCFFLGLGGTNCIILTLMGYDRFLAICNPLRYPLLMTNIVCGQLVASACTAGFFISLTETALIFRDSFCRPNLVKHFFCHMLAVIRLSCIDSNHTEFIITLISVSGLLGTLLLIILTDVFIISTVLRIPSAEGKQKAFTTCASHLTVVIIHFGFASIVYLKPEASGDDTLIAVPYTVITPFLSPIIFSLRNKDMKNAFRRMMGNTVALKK
Summary of the method: as §1

OR10Z1 (Homo sapiens) = molecular target: T7, OR10Z1 (Homo sapiens) (UniProt Q8NGY1)
T7 sequence (whole entry): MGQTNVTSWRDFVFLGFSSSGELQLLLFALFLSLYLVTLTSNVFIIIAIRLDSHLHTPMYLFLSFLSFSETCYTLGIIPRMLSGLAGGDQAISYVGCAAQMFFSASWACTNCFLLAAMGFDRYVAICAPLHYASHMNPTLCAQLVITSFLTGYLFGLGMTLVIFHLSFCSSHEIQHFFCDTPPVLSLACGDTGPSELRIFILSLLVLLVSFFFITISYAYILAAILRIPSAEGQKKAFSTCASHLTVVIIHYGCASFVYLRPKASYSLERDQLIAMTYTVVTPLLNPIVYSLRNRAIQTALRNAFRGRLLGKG
Summary of the method: as §1

OR11A1 (Homo sapiens) = molecular target: T8, OR11A1 (Homo sapiens) (UniProt Q9GZK7)
T8 sequence (whole entry): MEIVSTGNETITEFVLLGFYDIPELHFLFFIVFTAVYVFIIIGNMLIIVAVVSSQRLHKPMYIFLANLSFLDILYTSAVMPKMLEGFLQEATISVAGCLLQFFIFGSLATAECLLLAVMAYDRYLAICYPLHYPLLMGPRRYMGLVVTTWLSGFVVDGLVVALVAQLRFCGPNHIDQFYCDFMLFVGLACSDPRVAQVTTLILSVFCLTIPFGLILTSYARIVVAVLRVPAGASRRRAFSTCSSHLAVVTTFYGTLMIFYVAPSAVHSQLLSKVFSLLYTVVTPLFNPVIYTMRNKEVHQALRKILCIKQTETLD
Summary of the method: as §1

OR11G2 (Homo sapiens) = molecular target: T9, OR11G2 (Homo sapiens) (UniProt Q8NGC1)
T9 sequence (whole entry): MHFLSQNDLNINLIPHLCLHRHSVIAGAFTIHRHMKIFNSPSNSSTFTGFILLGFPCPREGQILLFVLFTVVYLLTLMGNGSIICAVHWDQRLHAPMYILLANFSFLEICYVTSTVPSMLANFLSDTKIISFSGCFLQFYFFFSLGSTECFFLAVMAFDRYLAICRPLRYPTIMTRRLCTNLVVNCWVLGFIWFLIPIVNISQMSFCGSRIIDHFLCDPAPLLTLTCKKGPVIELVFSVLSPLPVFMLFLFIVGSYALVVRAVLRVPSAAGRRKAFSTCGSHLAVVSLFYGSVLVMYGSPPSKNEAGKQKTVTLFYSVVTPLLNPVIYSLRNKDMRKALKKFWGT
Summary of the method: as §1

OR11H1 (Homo sapiens) = molecular target: T10, OR11H1 (Homo sapiens) (UniProt Q8NG94)
T10 sequence (whole entry): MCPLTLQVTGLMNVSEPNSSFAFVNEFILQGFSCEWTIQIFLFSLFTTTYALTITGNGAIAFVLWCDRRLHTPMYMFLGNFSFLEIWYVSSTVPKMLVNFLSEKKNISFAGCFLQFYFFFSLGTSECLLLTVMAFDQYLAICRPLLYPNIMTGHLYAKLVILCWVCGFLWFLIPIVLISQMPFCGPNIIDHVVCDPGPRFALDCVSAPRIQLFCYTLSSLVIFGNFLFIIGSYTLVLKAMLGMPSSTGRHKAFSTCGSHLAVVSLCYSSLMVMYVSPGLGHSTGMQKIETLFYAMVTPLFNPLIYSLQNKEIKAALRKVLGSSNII
Summary of the method: as §1

| SMILES | odorant receptor agonist call (OR10R2 (Homo sapiens)) | odorant receptor agonist call (OR10S1 (Homo sapiens)) | odorant receptor agonist call (OR10T2 (Homo sapiens)) | odorant receptor agonist call (OR10V1 (Homo sapiens)) | odorant receptor agonist call (OR10W1 (Homo sapiens)) | odorant receptor agonist call (OR10X1 (Homo sapiens)) | odorant receptor agonist call (OR10Z1 (Homo sapiens)) | odorant receptor agonist call (OR11A1 (Homo sapiens)) | odorant receptor agonist call (OR11G2 (Homo sapiens)) | odorant receptor agonist call (OR11H1 (Homo sapiens)) |
| --- | --- | --- | --- | --- | --- | --- | --- | --- | --- | --- |
| Cc1cnc(C)c(C)n1 | inactive | inactive | inactive | inactive | inactive | inactive | inactive | inactive | inactive | inactive |
| CCC(O)CC | – | inactive | – | – | – | – | – | – | – | – |
| CCCCCCCCCCCCCCCCCC(=O)[O-].[H+] | – | inactive | – | – | – | – | – | – | – | – |
| CC1CCCCCCCCCCCCC(=O)C1 (stereo not given) | inactive | inactive | inactive | inactive | inactive | inactive | inactive | inactive | inactive | inactive |
| CCC1OC(=O)C(O)=C1C (stereo not given) | inactive | inactive | inactive | inactive | inactive | inactive | inactive | inactive | inactive | inactive |
| CCCCCCCCCCCCCCCC(=O)OC | – | inactive | – | – | – | – | – | – | – | – |
| CCCCCCCCCC(=O)OCC | – | inactive | – | – | – | – | – | – | – | – |
| CC1=C(O)C(=O)OC1C (stereo not given) | inactive | inactive | inactive | inactive | inactive | inactive | inactive | inactive | inactive | inactive |
| CC(CO)CS (stereo not given) | inactive | inactive | inactive | inactive | inactive | inactive | inactive | inactive | inactive | inactive |
| CCC(S)C(C)CO (stereo not given) | inactive | inactive | inactive | inactive | inactive | inactive | inactive | inactive | inactive | inactive |
| CCC1OC(C)=C(O)C1=O (stereo not given) | inactive | inactive | inactive | inactive | inactive | inactive | inactive | inactive | inactive | inactive |
| CC1=C(O)C(=O)C(C)O1 (stereo not given) | inactive | inactive | inactive | inactive | inactive | inactive | inactive | inactive | inactive | inactive |
| CCCCCC(=O)C(C)C(C)=O (stereo not given) | inactive | inactive | inactive | inactive | inactive | inactive | inactive | inactive | inactive | inactive |
| CC1=NC(C)C(C)S1 (stereo not given) | inactive | inactive | inactive | inactive | inactive | inactive | inactive | inactive | inactive | inactive |
| CCCCC(S)C(C)CO (stereo not given) | inactive | inactive | inactive | inactive | inactive | inactive | inactive | inactive | inactive | inactive |
| CCCCCCC=CCCC=O | inactive | inactive | inactive | inactive | inactive | inactive | inactive | inactive | inactive | inactive |
| COc1ccc2[nH]cc(CCNC(C)=O)c2c1 | – | inactive | – | – | – | – | – | – | – | – |
| O=c1ccc2ccccc2o1 | – | inactive | – | – | – | – | – | – | – | – |
| CCC(C)CO (stereo not given) | – | inactive | – | – | – | – | – | – | – | – |
| CC(=O)c1c(C)c([N+](=O)[O-])c(C(C)(C)C)c([N+](=O)[O-])c1C | inactive | inactive | inactive | inactive | inactive | inactive | inactive | inactive | inactive | inactive |
| CCCCCCCCCCCC(=O)OC | – | inactive | – | – | – | – | – | – | – | – |
| CC(C=O)Cc1ccc(C(C)(C)C)cc1 (stereo not given) | – | active | – | – | – | – | – | – | – | – |
| CCCC(S)CCOC(C)=O (stereo not given) | inactive | inactive | inactive | inactive | inactive | inactive | inactive | inactive | inactive | inactive |
| CCCCCC(S)C(C)CO (stereo not given) | inactive | inactive | inactive | inactive | inactive | inactive | inactive | inactive | inactive | inactive |
| CCCCCCCCCCCC(=O)OCC | – | inactive | – | – | – | – | – | – | – | – |
